Experimental data as given in ChEMBL document CHEMBL1124291, “New actinomycin D analogues as superior chemotherapeutic agents against primary and advanced colon tumors and colon xenografts in nude mice” (J Med Chem, 1988).
Starred links: 1 amine or outer side, 2 acyl side, 3 side chain; linkers in the order of their positions; H or OH if unused. Positions of bridges follow the written chain, without caps; N, C: chain ends. Non-standard residues stand in square brackets, D forms with d. Residues, ends and D or L forms follow the SMILES beside them. Chains are numbered I, II in the order given. Actinocin(9to1) = Cc1c2oc3c(C)ccc(C(=O)[*:1])c3nc-2c(C(=O)[*:2])c(N)c1=O; NMeV = CN[C@H](C(=O)O)C(C)C; Sar = CNCC(=O)O

How the values were obtained:
[1] = system: B16; assay: In vivo antitumor activity against B16 melanoma cells at a optimal dose 300 ug/Kg /inj measured as %ILS (%increase life span); format: functional; details: Mus musculus
Outline: (§1)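 BDF1 mice in groups of nine were implanted ip on day 0 with 0.2 mL of 1:5 (w/v) B16 melanoma brei; drugs were given ip. Survival is reported as median survival time in days with range, and as %ILS, with survivors counted on day 65 out of total injected.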

[2] = system: B16; assay: In vivo antitumor activity against B16 melanoma cells at dose 300 ug/Kg /inj measured as Mean survival time (MST); format: functional, Mus musculus; outline: as §1
[3] = system: P388; assay: 50% inhibition of incorporation of precursor [3H]thymidine into DNA P388 cell lines; format: functional, cell-based; details: Mus musculus, P388, 2 h
[4] = system: MC-38; assay: Number of toxic deaths/number of mice in a group of non tumored mice treated in parallel with the tumor-bearing mice and observed for 100 days at a dose 0.60 mg/Kg; value given as 4/9; format: toxicity; details: mouse, in vivo, 0.6 mg/kg, 2400 h
Outline: (§2)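 Non-tumored CDF1 mice were treated in parallel with colon 38 tumor-bearing mice: iv injections on days 1, 5 and 9, groups of nine. Deaths were counted over 100 days of observation and reported as toxic deaths / mice in group.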

[5] = system: MC-38; assay: Mean survival time of treated /untreated group x100. (number of over 100-day survivors/ number of total mice in the group) at a dose 0.60 mg/kg; format: functional, Mus musculus; details: dose 0.6 mg/kg
Outline: (§3)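 CDF1 mice were implanted sc on day 0 with colon 38 adenocarcinoma fragments (70 mg) and given iv drug on days 1, 5 and 9. %T/C = median survival of treated / untreated × 100. Number of mice surviving over 100 days / group total is given in parentheses.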

[6] = system: MC-38; assay: Mean survival time of treated /untreategroup x100. (number of over 100-day survivors/ number of total mice in the group) at a dose 0.15 mg/kg; format: functional, Mus musculus; outline: as §3
[7] = system: MC-38; assay: Number of toxic deaths/number of mice in a group of non tumored mice treated in parallel with the tumor-bearing mice and observed for 100 days at a dose 0.45 mg/Kg; value given as 1/9; format: toxicity; details: mouse, in vivo, 2400 h; outline: as §2
[8] = system: HT-29; assay: 50% inhibition of incorporationf precursor [3H]thymidine into RNA HT-29 cell lines; format: functional, cell-based; details: Homo sapiens, HT-29, 2 h; in the assay text read “[14C]uridine” for “[3H]thymidine”
Outline: (§4)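 HT-29 colon carcinoma monolayers, 10^4 cells per well, five wells per concentration. Drug exposure lasted 2 h, with [³H]thymidine and [2-¹⁴C]uridine (0.5 μCi each) added for the last hour. Cells were washed, trypsinized, counted and precipitated onto glass-fiber filters with 10% TCA. Acid-precipitable radioactivity was measured. IC50 is the concentration inhibiting 50% of incorporation; data are averages of replicate experiments.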

[9] = system: P388; assay: Antitumor activity in P388/S(AMD sensitive) in male BDF1 mice measured as optimal dose at dose 0.075-2.5 mg/kg/injection, ip
[10] = species on record: Rattus norvegicus; assay: The formation of adrenochrome from epinephrine in the presence of SOD(super oxide dismutase); + denotes ' Inhibited'; format: functional
Outline: (§5)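 Drug-stimulated superoxide generation with rat liver microsomal enzymes and NADPH as cofactor. NADPH oxidation was read at 340 nm. Adrenochrome formed from epinephrine was read at 480 nm, with or without superoxide dismutase. % stimulation = [(drug-stimulated rate − basal rate)/basal rate] × 100. Values are mean ± standard error of triplicate analyses.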

[11] = system: MC-38; assay: Number of toxic deaths/number of mice in a group of non tumored mice treated in parallel with the tumor-bearing mice and observed for 100 days at a dose 0.15 mg/Kg; value given as 1/9; format: toxicity; details: mouse, in vivo, 2400 h; outline: as §2
[12] = system: HT-29; assay: 50% inhibition of incorporationf precursor [3H]thymidine into DNA HT-29 cell lines; format: functional, cell-based; details: Homo sapiens, HT-29, 2 h; outline: as §4
[13] = system: B16; assay: In vivo Antitumor activity against B16 melanoma cells at dose 250 ug/Kg /inj measured as Mean survival time (MST); format: functional, Mus musculus; outline: as §1
[14] = species on record: Rattus norvegicus; assay: Percent of the unconverted metabolite from incubation mixture containing rat microsomes; format: functional
Outline: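 Tritiated analogues were incubated with two systems. (T) sonicated P388 cell homogenates, 37 °C for 16 h. (M) liver microsomes from phenobarbital-induced rats, 6 h with an NADPH-generating system (glucose-6-phosphate dehydrogenase plus glucose 6-phosphate). Metabolites and water-soluble conjugates were isolated, separated by HPLC and expressed as percentages.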

[15] = system: B16; assay: In vivo Antitumor activity against B16 melanoma cells at a optimal dose measured as %ILS (%increase life span); format: functional, Mus musculus; outline: as §1
[16] = system: P388; assay: Antitumor activity in P388/ADR (adriamycin resistant), in male BDF1 mice measured as optimal dose at dose
[17] = system: MC-38; assay: Activity against advanced carcinoma C38 Tumor in CDF1 Mice at dose 0.30 mg/kg measured as % inhibition of tumor; format: functional; details: Mus musculus
[18] = system: MC-38; assay: Activity against advanced carcinoma C38 Tumor in CDF1 Mice at dose 0.15 mg/kg measured as % inhibition of tumor; format: functional; details: Mus musculus
[19] = system: P388; assay: 50% inhibition of incorporation precursor [14C]uridine into RNA P388 cell lines; format: functional, cell-based; details: Mus musculus
[20] = system: MC-38; assay: Activity against advanced carcinoma C38 Tumor in CDF1 Mice at dose 0.075 mg/kg measured as % inhibition of tumor; format: functional; details: Mus musculus
[21] = system: pBR322 plasmid DNA; assay: DNA-cleaving ability expressed as % of closed circular pBR322 DNA cleaved at 100 uM conc
[22] = species on record: Rattus norvegicus; assay: The formation of adrenochrome from epinephrine in the absence of SOD(super oxide dismutase); format: functional; outline: as §5
[23] = system: MC-38; assay: Activity against advanced carcinoma C38 Tumor in CDF1 Mice at dose 0.60 mg/kg measured as % inhibition of tumor; format: functional; details: Mus musculus
[24] = system: MC-38; assay: Number of toxic deaths/number of mice in a group of non tumored mice treated in parallel with the tumor-bearing mice and observed for 100 days at a dose 0.075 mg/Kg; value given as 0/9; format: functional, Mus musculus; outline: as §2
[25] = species on record: Rattus norvegicus; assay: DNA-cleaving ability expressed as % of closed circular pBR322 DNA cleaved at 10 uM conc; format: functional
Outline: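 pBR322 DNA (200 μM nucleotides) in 10 mM Tris·HCl pH 7.8 and 50 mM NaCl, with 4 mM Na₂S₂O₄ and 100 μM FeCl₂. Incubated with drug for 1 h at 20 °C, kept air-saturated. Supercoiled and open-circular forms were separated by agarose gel electrophoresis, stained with ethidium bromide and quantitated by densitometry. % cleaved was calculated from the open- and closed-circular amounts.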

[26] = system: MC-38; assay: Number of toxic deaths/number of mice in a group of non tumored mice treated in parallel with the tumor-bearing mice and observed for 100 days at a dose 0.30 mg/Kg; value given as 0/9; format: functional, Mus musculus; outline: as §2
[27] = species on record: Rattus norvegicus; assay: Stimulation of NADPH oxidation in the presence of rat liver microsomes; format: functional; outline: as §5
[28] = system: MC-38; assay: Mean survival time of treated /untreategroup x100. (number of over 100-day survivors/ number of total mice in the group) at a dose 0.45 mg/kg; format: functional, Mus musculus; outline: as §3
[29] = system: P388 (Mus musculus); assay: Percent of the unconverted metabolite from incubation mixture containing tumor cell homogenate(T)
[30] = system: MC-38; assay: Mean survival time of treated /untreategroup x100. (number of over 100-day survivors/ number of total mice in the group) at a dose 0.075 mg/kg; format: functional, Mus musculus; outline: as §3
[31] = system: MC-38; assay: Mean survival time of treated /untreategroup x100. (number of over 100-day survivors/ number of total mice in the group) at a dose 0.30 mg/kg; format: functional, Mus musculus; details: dose 0.3 mg/kg; outline: as §3
[32] = system: MC-38; assay: Activity against advanced carcinoma C38 Tumor in CDF1 Mice at dose 0.45 mg/kg measured as % inhibition of tumor; format: functional; details: Mus musculus
[33] = system: P388; assay: Antitumor activity against P388/S (AMD sensitive) in male BDF1 mice measured as optimal dose at dose 1.0-5.0 mg/Kg/inj, ip
[34] = system: P388; assay: Antitumor activity against P388/ADR (adriamycin resistant), in male BDF1 mice measured as optimal dose at dose 1.0-5.0 mg/Kg/inj, ip

Cc1nc2c(C(=O)N[C@@H]3C(=O)N[C@H](C(C)C)C(=O)N4CCC[C@H]4C(=O)N(C)CC(=O)N(C)[C@@H](C(C)C)C(=O)O[C@@H]3C)c3nc4c(C(=O)N[C@@H]5C(=O)N[C@H](C(C)C)C(=O)N6CCC[C@H]6C(=O)N(C)CC(=O)N(C)[C@@H](C(C)C)C(=O)O[C@@H]5C)c(N)c(=O)c(C)c-4oc3c(C)c2o1 showed an ILS at 0.3 mg/kg [1] of 124% and an MST [2] of 65.

In the case of Cc1c2oc3c(C)ccc(C(=O)N[C@@H]4C(=O)N[C@H](C(C)C)C(=O)N5CCC[C@H]5C(=O)N(C)CC(=O)N(C)[C@@H](C(C)C)C(=O)O[C@@H]4C)c3nc-2c(C(=O)N[C@@H]2C(=O)N[C@H](C(C)C)C(=O)N3CCC[C@H]3C(=O)N(C)CC(=O)N(C)[C@@H](C(C)C)C(=O)O[C@@H]2C)c(N)c1=O [DACTINOMYCIN] (I: T[dV]P[Sar][NMeV] / II: T[dV]P[Sar][NMeV]; ester I:1-I:C, II:1-II:C; linker I:N-II:N via Actinocin(9to1)), the IC50 [3] is reported as 1100 nM, the Toxic deaths [4] is reported as 4 and the T/C [5] is reported as 103%. For the same compound, the T/C [6] was 107%, the Toxic deaths [7] was 1 and the IC50 [8] was 100 nM. The optimal dose [9] was 0.25 mg/kg, the Adrenochrome formation [10] was “Inhibited” and the Toxic deaths [11] was 1. For the same compound, the IC50 [12] was 900 nM, the MST [13] was 43 and the Activity [14] was 100%. It also gave an ILS [15] of 48%, an optimal dose [16] of 0.25 mg/kg and an inhibition in vivo at 0.3 mg/kg [17] of 67%. It also gave an inhibition in vivo at 0.15 mg/kg [18] of 30%, an IC50 [19] of 50 nM and an inhibition in vivo at 0.075 mg/kg [20] of 30%. The Activity [21] was 22%, the Adrenochrome formation [22] was 2.29 nM min-1 (mg of protein)-1 and the inhibition in vivo at 0.6 mg/kg [23] was 89%. For the same compound, the Toxic deaths [24] was 0, the Activity [25] was 10% and the Toxic deaths [26] was 0. The NADPH oxidation (nM min-1 (mg of protein)-1) [27] was 10, the T/C [28] was 170% and the Activity [29] was 100%. For the same compound, the T/C [30] was 100%, the T/C [31] was 134% and the inhibition in vivo at 0.45 mg/kg [32] was 83%.

With CO[C@@]12[C@H](COC(N)=O)C3=C(C(=O)C(C)=C(N)C3=O)N1C[C@@H]1N[C@@H]12 [MITOMYCIN] the optimal dose [33] was 3 mg/kg and the optimal dose [34] was 3 mg/kg.
